Results from different studies.
Lines come from different studies, so protocols differ.
Target: Serine/threonine-protein kinase ULK1 (ULK1, Homo sapiens, UniProt O75385)
Residues used in one study (O75385 1-1050): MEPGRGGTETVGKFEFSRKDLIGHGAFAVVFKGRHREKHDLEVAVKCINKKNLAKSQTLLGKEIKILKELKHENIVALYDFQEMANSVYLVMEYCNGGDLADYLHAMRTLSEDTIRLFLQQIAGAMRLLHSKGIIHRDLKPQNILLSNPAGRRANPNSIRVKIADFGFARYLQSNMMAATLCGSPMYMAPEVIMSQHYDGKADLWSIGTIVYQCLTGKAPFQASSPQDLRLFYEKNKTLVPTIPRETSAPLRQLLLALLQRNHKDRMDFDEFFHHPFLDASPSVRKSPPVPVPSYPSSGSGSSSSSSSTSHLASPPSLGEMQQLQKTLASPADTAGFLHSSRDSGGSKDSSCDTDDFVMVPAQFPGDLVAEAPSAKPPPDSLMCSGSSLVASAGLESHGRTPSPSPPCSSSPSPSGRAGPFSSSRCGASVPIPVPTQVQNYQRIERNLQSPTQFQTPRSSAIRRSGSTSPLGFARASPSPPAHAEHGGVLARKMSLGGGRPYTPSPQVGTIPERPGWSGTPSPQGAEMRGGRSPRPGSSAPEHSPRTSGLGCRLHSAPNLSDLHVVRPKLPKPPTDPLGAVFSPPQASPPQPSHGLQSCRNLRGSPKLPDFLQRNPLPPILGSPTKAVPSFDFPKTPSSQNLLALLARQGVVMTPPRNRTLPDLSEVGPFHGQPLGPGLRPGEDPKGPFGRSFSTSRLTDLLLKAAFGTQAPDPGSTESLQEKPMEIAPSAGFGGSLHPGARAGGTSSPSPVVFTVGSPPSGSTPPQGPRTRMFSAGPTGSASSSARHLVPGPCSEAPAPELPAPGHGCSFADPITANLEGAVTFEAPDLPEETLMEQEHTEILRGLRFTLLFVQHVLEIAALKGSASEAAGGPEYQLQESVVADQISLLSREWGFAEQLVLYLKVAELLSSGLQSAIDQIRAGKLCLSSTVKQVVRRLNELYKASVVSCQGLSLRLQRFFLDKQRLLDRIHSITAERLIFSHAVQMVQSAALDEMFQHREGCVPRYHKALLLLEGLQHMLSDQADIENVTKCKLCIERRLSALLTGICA

| Compound | effect on | action | technique | tested at | measurement | result |
| --- | --- | --- | --- | --- | --- | --- |
| O=C(NCCCNc1nc(Nc2cccc(NC(=O)N3CCCC3)c2)ncc1I)c1cccs1 | enzyme activity | inhibitor | radiometric | 1 µM | remaining activity | 4% |
| Cc1c(C(=O)O)cc(-c2ccc(C3CCNCC3)cc2)c2ccc(-c3ccc(C(F)(F)F)cc3)cc12 | binding |  | competition with immobilised ligand | 1 µM | remaining binding | 100% |
| CCCCNc1ncc2c(-c3ccc(F)cc3)nn(C[C@H]3CC[C@H](N)CC3)c2n1 | target engagement in cells | inhibitor | chemoproteomics | 20 mM | inhibition | 3.7% |
| N#Cc1ccc(Nc2ccc3[nH]c(=O)[nH]c3c2)c(Cl)c1 | cell-free assay |  | competition with immobilised ligand | 1 µM | remaining binding | 81% |
| CN1CC(Oc2cnc(C#N)cc2-c2ccn3nc(NC(=O)C4CC4)cc3c2)C1 | enzyme activity | inhibitor |  | 1 µM | inhibition | -1% |
| Cc1ccc(C(=O)NCc2ccsc2)cc1C#Cc1cn(C(C)C)c2ncnc(N)c12 | enzyme activity | inhibitor |  | 1 µM | activity vs control | 101% |
| COc1ccc(Nc2ncc(C(F)(F)F)c(NC3CC3)n2)cc1OC | thermal stability |  | DSF | 10 µM | ΔTm | 9.5 °C |
| C[S+]([O-])c1ccc(-c2nc(-c3ccncc3)c(-c3ccc(F)cc3)[nH]2)cc1 (stereo not shown) | cell-free assay |  |  | 0.5 µM | remaining signal | 89.3% |
| CCOCCn1cc(C(=O)Nc2ccc(-n3nc(-c4cccnc4)cc3C(F)(F)F)cn2)ccc1=O | cell-free assay |  | competition with immobilised ligand | 1 µM | remaining binding | 76% |
| Cc1nn(CC(F)(F)F)cc1Nc1nccc(NCCCNC(=O)C2CCC2)n1 | enzyme activity | inhibitor | radiometric | 1 µM | remaining activity | 96% |
| COc1cc(/C=C/C(=O)CC(=O)/C=C/c2ccc(O)c(OC)c2)ccc1O | enzyme activity | inhibitor |  | 1 µM | activity vs control | 88% |
| FC(F)(F)Oc1cccc(-c2cnc3ccc(-c4ccncc4)nn23)c1 | enzyme activity | inhibitor | radiometric | 1 µM | activity vs control | 114% |
| O=C(Nc1cccc(Nc2ncc(Br)c(NCCc3cnc[nH]3)n2)c1)N1CCCC1 | enzyme activity | inhibitor | radiometric | 1 µM | remaining activity | 6% |
| C[C@@H](c1cccc(C#N)c1)n1cc(Cl)cc(C(N)=O)c1=N | cell-free assay |  | competition with immobilised ligand | 1 µM | remaining binding | 72% |
| Cc1nn(CC(F)(F)F)cc1Nc1ncc(Br)c(NCCCNC(=O)C2CCC2)n1 | enzyme activity | inhibitor | radiometric | 1 µM | remaining activity | 3% |
| C#Cc1cccc(Nc2ncnc3cc(OCCOC)c(OCCOC)cc23)c1 | cell-free assay |  |  | 0.5 µM | remaining signal | 113% |
| Cc1nn(CC(F)(F)F)cc1Nc1nccc(NCCc2cnc[nH]2)n1 | enzyme activity | inhibitor | radiometric | 1 µM | remaining activity | 88% |
| CCC(=N\O)/C(C)=C/c1ccc(F)cc1 | cell-free assay |  | competition with immobilised ligand | 1 µM | remaining binding | 85% |
| NS(=O)(=O)c1ccc(CNc2nc(Nc3cccc(NC(=O)N4CCCC4)c3)ncc2Br)cc1 | enzyme activity | inhibitor | radiometric | 1 µM | remaining activity | 66% |
| N#CCCc1ccc2c(c1)-c1[nH]c3ccc([N+](=O)[O-])cc3c1CC(=O)N2 | cell-free assay |  |  | 0.5 µM | remaining signal | 94.2% |
| NS(=O)(=O)c1cc(NC(=O)C2(c3ccccc3Cl)CC2)ccc1Oc1cccc(Cl)c1 | cell-free assay |  | competition with immobilised ligand | 1 µM | remaining binding | 89% |
| Cc1nn(CC(F)(F)F)cc1Nc1ncc(C2CC2)c(NCCCNC(=O)C2CCC2)n1 | enzyme activity | inhibitor | radiometric | 1 µM | remaining activity | 58% |
